Experimental data reported in ChEMBL document CHEMBL1828552, “Synthesis and studies of novel 2-(4-cyano-3-trifluoromethylphenyl amino)-4-(quinoline-4-yloxy)-6-(piperazinyl/piperidinyl)-s-triazines as potential antimicrobial, antimycobacterial and anticancer agents” (2011).
In brackets after ≈: the same amount, converted by molar mass.

The compounds below were run on Escherichia coli (assay: Antibacterial activity against 10^5 CFU/mL Escherichia coli MTCC 739 after 24 hrs by agar streak dilution method). Conditions: MTCC 739, 24 h.
Format: functional
Summary of the method: (§1)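 Agar streak dilution. Stock 100 µg/mL in DMSO; graded amounts were mixed into molten nutrient agar and poured at 4–5 mm depth. Plates carried serial dilutions over […]. About 10⁵ CFU/mL of each bacterium was applied, and plates were incubated at 37 ± 1 °C for 24 h. MIC was read from the dilution series.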
`N#Cc1ccc(Nc2nc(Oc3ccnc4ccccc34)nc(N3CCN(c4ncccn4)CC3)n2)cc1C(F)(F)F` was tested, and the MIC was 100 µg/mL (≈ 175 µM).

Each compound was assayed on Klebsiella pneumoniae (assay: Antibacterial activity against 10^5 CFU/mL Klebsiella pneumoniae MTCC 109 after 24 hrs by agar streak dilution method). Conditions: MTCC 109, 24 h.
Format: functional
Summary of the method: as §1
`N#Cc1ccc(Nc2nc(Oc3ccnc4ccccc34)nc(N3CCN(c4ncccn4)CC3)n2)cc1C(F)(F)F` was tested, and the MIC was 100 µg/mL (≈ 175 µM).

These compounds were tested on Proteus vulgaris (assay: Antibacterial activity against 10^5 CFU/mL Proteus vulgaris MTCC 1771 after 24 hrs by disc diffusion technique). Conditions: not given.
Format: functional
Summary of the method: (§2)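 Disc diffusion on Mueller–Hinton agar poured 5 mm deep. The surface was swabbed with a 10⁵ CFU/mL […] suspension. Filter-paper discs 6.25 mm in diameter were soaked in compound in DMSO and placed on the agar. Plates were incubated 24 h at 37 ± 1 °C, and the inhibition zone was measured in mm. A DMSO disc served as blank.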
For `N#Cc1ccc(Nc2nc(Oc3ccnc4ccccc34)nc(N3CCN(c4ncccn4)CC3)n2)cc1C(F)(F)F`, the “inhibition zone (IZ)” value was 18 mm.

What follows are compounds tested on Aspergillus niger (assay: Antifungal activity against 10^5 CFU/mL Aspergillus niger MTCC 282 after 48 hrs by disc diffusion technique). Conditions: not given.
Format: functional
For `N#Cc1ccc(Nc2nc(Oc3ccnc4ccccc34)nc(N3CCN(c4ncccn4)CC3)n2)cc1C(F)(F)F`, the “inhibition zone (IZ)” value was 11 mm.

The compounds below were run on Aspergillus niger (assay: Antifungal activity against 10^5 CFU/mL Aspergillus niger MTCC 282 after 48 hrs by agar streak dilution method). Conditions: MTCC 282, 48 h.
Format: functional
Summary of the method: (§3)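 Agar streak dilution for fungi. Stock 100 µg/mL in DMSO; graded amounts were mixed into molten Sabouraud dextrose agar and poured at 4–5 mm depth. Serial dilutions ran over […]. About 10⁵ CFU/mL inoculum was applied, with incubation at 37 ± 1 °C for 48 h. MIC was read from the dilution series.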
`N#Cc1ccc(Nc2nc(Oc3ccnc4ccccc34)nc(N3CCN(c4ncccn4)CC3)n2)cc1C(F)(F)F` showed an MIC of 100 µg/mL (≈ 175 µM).

What follows are compounds tested on Bacillus cereus (assay: Antibacterial activity against 10^5 CFU/mL Bacillus cereus MTCC 619 after 24 hrs by agar streak dilution method). Conditions: MTCC 619, 24 h.
Format: functional
Summary of the method: as §1
With `N#Cc1ccc(Nc2nc(Oc3ccnc4ccccc34)nc(N3CCN(c4ncccn4)CC3)n2)cc1C(F)(F)F` the MIC was 50 µg/mL (≈ 87.6 µM).

The compounds below were run on Pseudomonas aeruginosa (assay: Antibacterial activity against 10^5 CFU/mL Pseudomonas aeruginosa MTCC 741 after 24 hrs by agar streak dilution method). Conditions: MTCC 741, 24 h.
Format: functional
Summary of the method: as §1
`N#Cc1ccc(Nc2nc(Oc3ccnc4ccccc34)nc(N3CCN(c4ncccn4)CC3)n2)cc1C(F)(F)F` gave an MIC of 100 µg/mL (≈ 175 µM).

The compounds below were run on Shigella flexneri (assay: Antibacterial activity against 10^5 CFU/mL Shigella flexneri MTCC 1457 after 24 hrs by agar streak dilution method). Conditions: MTCC 1457, 24 h.
Format: functional
Summary of the method: as §1
Work on `N#Cc1ccc(Nc2nc(Oc3ccnc4ccccc34)nc(N3CCN(c4ncccn4)CC3)n2)cc1C(F)(F)F` yielded an MIC of 100 µg/mL (≈ 175 µM).

The compounds below were run on Bacillus cereus (assay: Antibacterial activity against 10^5 CFU/mL Bacillus cereus MTCC 619 after 24 hrs by disc diffusion technique). Conditions: not given.
Format: functional
Summary of the method: as §2
`N#Cc1ccc(Nc2nc(Oc3ccnc4ccccc34)nc(N3CCN(c4ncccn4)CC3)n2)cc1C(F)(F)F` was tested, and the “inhibition zone (IZ)” value was 21 mm.

These compounds were tested on DU-145 (assay: Cytotoxicity against […] human DU145 cells after 48 hrs by SRB assay). Conditions: DU-145, 48 h.
Format: functional
Summary of the method: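 SRB assay in DU-145 cells grown in RPMI 1640 with 10% FBS and 2 mM L-glutamine. Cells were plated and held 24 h before addition of four 10-fold concentrations. After 48 h, cells were TCA-fixed, stained with 0.4% SRB and read at 540 nm. GI50, TGI and LC50 were derived against time-zero and control wells; each value is the mean of three experiments.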
`N#Cc1ccc(Nc2nc(Oc3ccnc4ccccc34)nc(N3CCN(c4ncccn4)CC3)n2)cc1C(F)(F)F` was tested, and the GI50 was 85.2 µM, the LC50 (concentration giving 50% net cell kill relative to time zero) was > 100 µM and the TGI was > 100 µM.

The compounds below were run on Aspergillus clavatus (assay: Antifungal activity against 10^5 CFU/mL Aspergillus clavatus MTCC 1323 after 48 hrs by agar streak dilution method). Conditions: MTCC 1323, 48 h.
Format: functional
Summary of the method: as §3
Compound `N#Cc1ccc(Nc2nc(Oc3ccnc4ccccc34)nc(N3CCN(c4ncccn4)CC3)n2)cc1C(F)(F)F` has an MIC of 100 µg/mL (≈ 175 µM).

The compounds below were run on Salmonella typhi (assay: Antibacterial activity against 10^5 CFU/mL Salmonella typhi MTCC 733 after 24 hrs by agar streak dilution method). Conditions: Salmonella enterica, MTCC 733, 24 h.
Format: functional, Salmonella enterica subsp. enterica serovar Typhi
Work on `N#Cc1ccc(Nc2nc(Oc3ccnc4ccccc34)nc(N3CCN(c4ncccn4)CC3)n2)cc1C(F)(F)F` yielded an MIC of 100 µg/mL (≈ 175 µM).

These compounds were tested on Proteus vulgaris (assay: Antibacterial activity against 10^5 CFU/mL Proteus vulgaris MTCC 1771 after 24 hrs by agar streak dilution method). Conditions: MTCC 1771, 24 h.
Format: functional
Summary of the method: as §1
Compound `N#Cc1ccc(Nc2nc(Oc3ccnc4ccccc34)nc(N3CCN(c4ncccn4)CC3)n2)cc1C(F)(F)F` has an MIC of 100 µg/mL (≈ 175 µM).

These compounds were tested on Pseudomonas aeruginosa (assay: Antibacterial activity against 10^5 CFU/mL Pseudomonas aeruginosa MTCC 741 after 24 hrs by disc diffusion technique). Conditions: not given.
Format: functional
Summary of the method: as §2
For `N#Cc1ccc(Nc2nc(Oc3ccnc4ccccc34)nc(N3CCN(c4ncccn4)CC3)n2)cc1C(F)(F)F`, the “inhibition zone (IZ)” value was 16 mm.

What follows are compounds tested on Aspergillus fumigatus (assay: Antifungal activity against 10^5 CFU/mL Aspergillus fumigatus MTCC 343 after 48 hrs by agar streak dilution method). Conditions: MTCC 343, 48 h.
Format: functional
Summary of the method: as §3
In the case of `N#Cc1ccc(Nc2nc(Oc3ccnc4ccccc34)nc(N3CCN(c4ncccn4)CC3)n2)cc1C(F)(F)F`, the MIC is reported as 100 µg/mL (≈ 175 µM).

Each compound was assayed on Salmonella typhi (assay: Antibacterial activity against 10^5 CFU/mL Salmonella typhi MTCC 733 after 24 hrs by disc diffusion technique). Conditions: not given.
Format: functional, Salmonella enterica subsp. enterica serovar Typhi
Summary of the method: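 Disc diffusion. Mueller-Hinton agar autoclaved 120 °C 30 min, poured 5 mm deep. Surface swabbed with 10⁵ CFU/mL suspension […]. 6.25 mm filter-paper discs soaked in compound in DMSO; DMSO-only disc as blank. Incubated 37 ± 1 °C, 24 h for bacteria or 48 h for fungi. Ciprofloxacin and ketoconazole discs as reference drugs. Inhibition zone measured in mm.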
In the case of `N#Cc1ccc(Nc2nc(Oc3ccnc4ccccc34)nc(N3CCN(c4ncccn4)CC3)n2)cc1C(F)(F)F`, the “inhibition zone (IZ)” value is reported as 16 mm.

The compounds below were run on Aspergillus fumigatus (assay: Antifungal activity against 10^5 CFU/mL Aspergillus fumigatus MTCC 343 after 48 hrs by disc diffusion technique). Conditions: not given.
Format: functional
For `N#Cc1ccc(Nc2nc(Oc3ccnc4ccccc34)nc(N3CCN(c4ncccn4)CC3)n2)cc1C(F)(F)F`, the “inhibition zone (IZ)” value was 13 mm.

The compounds below were run on Aspergillus clavatus (assay: Antifungal activity against 10^5 CFU/mL Aspergillus clavatus MTCC 1323 after 48 hrs by disc diffusion technique). Conditions: not given.
Format: functional
`N#Cc1ccc(Nc2nc(Oc3ccnc4ccccc34)nc(N3CCN(c4ncccn4)CC3)n2)cc1C(F)(F)F` was tested, and the “inhibition zone (IZ)” value was 11 mm.

Each compound was assayed on Klebsiella pneumoniae (assay: Antibacterial activity against 10^5 CFU/mL Klebsiella pneumoniae MTCC 109 after 24 hrs by disc diffusion technique). Conditions: not given.
Format: functional
Summary of the method: as §2
`N#Cc1ccc(Nc2nc(Oc3ccnc4ccccc34)nc(N3CCN(c4ncccn4)CC3)n2)cc1C(F)(F)F` was tested, and the “inhibition zone (IZ)” value was 17 mm.

These compounds were tested on Escherichia coli (assay: Antibacterial activity against 10^5 CFU/mL Escherichia coli MTCC 739 after 24 hrs by disc diffusion technique). Conditions: not given.
Format: functional
Summary of the method: as §2
With `N#Cc1ccc(Nc2nc(Oc3ccnc4ccccc34)nc(N3CCN(c4ncccn4)CC3)n2)cc1C(F)(F)F` the “inhibition zone (IZ)” value was 18 mm.

What follows are compounds tested on Staphylococcus aureus (assay: Antibacterial activity against 10^5 CFU/mL Staphylococcus aureus MTCC 96 after 24 hrs by disc diffusion technique). Conditions: not given.
Format: functional
Summary of the method: as §2
`N#Cc1ccc(Nc2nc(Oc3ccnc4ccccc34)nc(N3CCN(c4ncccn4)CC3)n2)cc1C(F)(F)F` was tested, and the “inhibition zone (IZ)” value was 21 mm.

What follows are compounds tested on Shigella flexneri (assay: Antibacterial activity against 10^5 CFU/mL Shigella flexneri MTCC 1457 after 24 hrs by disc diffusion technique). Conditions: not given.
Format: functional
Summary of the method: as §2
`N#Cc1ccc(Nc2nc(Oc3ccnc4ccccc34)nc(N3CCN(c4ncccn4)CC3)n2)cc1C(F)(F)F` was tested, and the “inhibition zone (IZ)” value was 17 mm.

These compounds were tested on Candida albicans (assay: Antifungal activity against 10^5 CFU/mL Candida albicans MTCC 183 after 48 hrs by agar streak dilution method). Conditions: MTCC 183, 48 h.
Format: functional
Summary of the method: as §3
`N#Cc1ccc(Nc2nc(Oc3ccnc4ccccc34)nc(N3CCN(c4ncccn4)CC3)n2)cc1C(F)(F)F` gave an MIC of 100 µg/mL (≈ 175 µM).

The compounds below were run on Candida albicans (assay: Antifungal activity against 10^5 CFU/mL Candida albicans MTCC 183 after 48 hrs by disc diffusion technique). Conditions: not given.
Format: functional
For `N#Cc1ccc(Nc2nc(Oc3ccnc4ccccc34)nc(N3CCN(c4ncccn4)CC3)n2)cc1C(F)(F)F`, the “inhibition zone (IZ)” value was 13 mm.

Each compound was assayed on Staphylococcus aureus (assay: Antibacterial activity against 10^5 CFU/mL Staphylococcus aureus MTCC 96 after 24 hrs by agar streak dilution method). Conditions: MTCC 96, 24 h.
Format: functional
Summary of the method: as §1
With `N#Cc1ccc(Nc2nc(Oc3ccnc4ccccc34)nc(N3CCN(c4ncccn4)CC3)n2)cc1C(F)(F)F` the MIC was 100 µg/mL (≈ 175 µM).
